The results in this text go back to ChEMBL document CHEMBL1123644, “Potential antitumor agents. 53. Synthesis, DNA binding properties, and biological activity of perimidines designed as "minimal" DNA-intercalating agents” (J Med Chem, 1987).

One data set deals with L1210. Briefly: In vitro growth inhibition of murine leukemia L1210 cells after 40 hours exposure. It counts as functional, cell-based. The note with it: Mus musculus, L1210, 40 h.
Data set [1] concerns P388. Nature of the data set: Optimal dose administered intraperitoneally as a solution in 0.1 mL of 30% v/v ethanol-water on days 1,5 and 9 after intraperitoneal inoculation of 10 e6 P388 leukemia cells. In kind it is functional, Mus musculus.
Data set [2] concerns Nucleic Acid. Briefly: The compound was tested for DNA (from Escherichia coli plasmid pNZ116 ) binding constant to poly[d(G-C)] determined by ethidium bromide displacement. In kind it is nucleic-acid assay. An outline of the steps: (§1)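 Binding constants to poly[d(A-T)] and poly[d(G-C)] were determined by ethidium bromide displacement.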
For data set [3], the system named is Nucleic Acid. Nature of the data set: The compound was tested for DNA (from Escherichia coli plasmid pNZ116 ) binding constant to poly[d(A-T)] determined by ethidium bromide displacement. In kind it is nucleic-acid assay. A digest of the protocol:
as §1

Data set [4] deals with P388. Nature of the data set: Percent increase in life span of drug treated tumor( P388 leukemia cells)-bearing animal compared to that of untreated tumor bearing control when treated at optimal dose; Compound inactive at all dose levels up to toxic ones. In kind it is functional. The note with it: Mus musculus.
The nature of data set [5]: The pKa value spectrophotometrically in water at 25 degree Centigrade. In kind it is physicochemical.
The subject of data set [6] is P388. Briefly: Optimal dose administered intraperitoneally as a solution in 0.1 mL of 30% v/v ethanol-water on days 1,5 and 9 after intraperitoneal inoculation of 10 e6 P388 leukemia cells; ND means no data. It counts as functional, Mus musculus.
Data set [7] has as its system P388. Nature of the data set: Percent increase in life span of drug treated tumor( P388 leukemia cells)-bearing animal compared to that of untreated tumor bearing control when treated at optimal dose. It counts as functional, Mus musculus.
Data set [8] deals with P388. Briefly: Percent increase in life span of drug treated tumor( P388 leukemia cells)-bearing animal compared to that of untreated tumor bearing control when treated at optimal dose; NA means not active compound inactive at all dose levels up to toxic ones. In kind it is functional. The note with it: Mus musculus.
Data set [9] has as its system P388. Briefly: Percent increase in life span of drug treated tumor( P388 leukemia cells)-bearing animal compared to that of untreated tumor bearing control when treated at optimal dose; NA means not active. In kind it is functional. The note with it: Mus musculus.

Structures are written as SMILES. Calls of active or inactive are those of the source. The calls are words filed in the database; no cut-off is given here.

As a reminder, the IC50 is the point on the concentration scale where inhibition reaches its midpoint. Read a high IC50 as weaker potency in that assay. Consider `CCN(CC)CCNC(=O)C1=Nc2cccc3cccc(c23)N1`, for which it took 1100 nM to reach half-maximal inhibition with L1210 (IC50).

For orientation: ILS means how much longer treated animals lived than controls. As to `CN(C)CCNC1=Nc2cccc3cccc(c23)N1`, in the data set on P388 [1], the OD came to 65 mg/kg/day. Further, the values for the Log K in the data set with Nucleic Acid [2] and in the data set with Nucleic Acid [3] were 5.9 and 5.77, respectively. The ILS entry in the data set with P388 [4] is “inactive”. This compound also yielded an IC50 with L1210 of 2500 nM.

By pKa is commonly meant the negative logarithm of the acid dissociation constant. Read a low pKa as a stronger acid or weaker base. `CN(C)CCN1C=Nc2cccc3cccc1c23` displayed an OD in the data set with P388 [1] of 150 mg/kg/day. In addition, the results for the Log K in the data set with Nucleic Acid [2] and with Nucleic Acid [3] were 5.31 and 5.17, respectively. In addition, the ILS entry in the data set on P388 [4] is “inactive”. Besides, it took 20000 nM to reach half-maximal inhibition in the data set with L1210 (IC50). Further, the pKa in data set [5] came to 4.64.

Regarding `CN(C)CCCCN1C(=O)c2cccc3cccc(c23)C1=O`, in the data set with L1210, the IC50 stood at 1900 nM.

In the data set on L1210, `CN(C)CCCNC(=O)CC1=Nc2cccc3cccc(c23)N1` gave a 50% inhibitory concentration (IC50) above 21000 nM.

In turn, `CN(C)CCNC(=O)C1=Nc2cccc3cncc(c23)N1` had an OD in the data set with P388 [1] of 65 mg/kg/day. The figures for the Log K in the data set on Nucleic Acid [2] and in the data set on Nucleic Acid [3] were 5.88 and 5.71, respectively. Also, the ILS result with P388 [4] is “inactive”. Moreover, inhibition in the data set on L1210 was half-maximal at 21700 nM (IC50).

For `O=C(NCCN1CCOCC1)C1=Nc2cccc3cccc(c23)N1`, the IC50 in the data set with L1210 stood at 14100 nM.

Regarding `CN(C)CCN1C(=O)c2cccc3cccc(c23)C1=O`, the OD in the data set on P388 [6] stood at 150 mg/kg/day. The Log K in the data set on Nucleic Acid [2] was found to be 5.87; in the data set with Nucleic Acid [3], 5.46. In the data set with P388 [7], this compound returned an increase in lifespan (ILS) of 31%. This compound returned an IC50 in the data set on L1210 of 1600 nM.

`CN(C)CCCCN1C=Nc2cccc3cccc1c23` registered a half-inhibitory concentration (IC50) in the data set with L1210 of 2200 nM. The same compound showed a pKa in [5] of 5.3.

Turning to `CN(C)CCSC1=Nc2cccc3cccc(c23)N1`, in the data set with P388 [1], the OD was found to be 150 mg/kg/day. Besides, the Log K with Nucleic Acid [2] was 6.1; in the data set with Nucleic Acid [3], 5.78. In the data set on P388 [4], the ILS entry is “inactive”. The same compound gave a half-maximal inhibitory concentration (IC50) in the data set with L1210 of 1800 nM. The pKa in data set [5] is 2.66.

In the data set with P388 [1], `CN(C)CCCN1C=Nc2cccc3cccc1c23` displayed an OD of 150 mg/kg/day. Inhibition in the data set with L1210 was half-maximal at 15300 nM (IC50). Further, the ILS entry in the data set on P388 [8] is “inactive”. The pKa in data set [5] was 5.1.

With `CN(C)CCCNC1=Nc2cccc3cccc(c23)N1`, in the data set with L1210, the IC50 was found to be 4000 nM.

`CN(C)CCCCNC(=O)C1=Nc2cccc3cccc(c23)N1`: the IC50 in the data set on L1210 was determined as 1500 nM.

`CN(C)CCCNC(=O)C1=Nc2cccc3cccc(c23)N1`: half-maximal inhibition with L1210 (IC50) was put at 870 nM.

In the case of `O=C(NCCN1CCCCC1)C1=Nc2cccc3cccc(c23)N1`, in the data set on L1210, it took 1300 nM to reach half-maximal inhibition (IC50).

In turn, `CN(C)CCNC(=O)C1=Nc2cccc3cccc(c23)N1` showed an OD in the data set on P388 [1] of 150 mg/kg/day. Also, the Log K in the data set with Nucleic Acid [2] and in the data set on Nucleic Acid [3] was 6.51 each time. Besides, in the data set with P388 [4], the ILS result is “inactive”. The 50% inhibitory concentration (IC50) in the data set with L1210 stood at 440 nM. In data set [5], this compound registered a pKa of 1.74.

Take `CN(C)CCCSC1=Nc2cccc3cccc(c23)N1`: the IC50 in the data set on L1210 was determined as 5700 nM.

In turn, `CN(C)CCNC(=O)CC1=Nc2cccc3cccc(c23)N1` gave an OD with P388 [1] of 65 mg/kg/day. Moreover, the Log K was 5.88 with Nucleic Acid [2] and 5.74 in the data set on Nucleic Acid [3]. The midpoint of inhibition in the data set with L1210, the IC50, lay at 16700 nM. Moreover, the ILS entry in the data set with P388 [9] was “inactive”.
